For data set [1], the target named is human serum albumin (HSA) (Homo sapiens, UniProt P02768). The experiment in a line: Binding of nucleotides to human serum albumin by native ESI-FT-ICR MS. The essentials: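 Commercial HSA buffer-exchanged five times into 10 mM NH4Ac (pH 6.0) on a 30k membrane filter. Purified HSA (3 μM) mixed with varying nucleotide concentrations in 10 mM NH4Ac and infused at 5 μL∙min−1 in native positive-mode ESI-FT-ICR MS, m/z 1000–5000, 200 scans combined. Free HSA to complex intensity ratios taken from deconvoluted 17+ to 19+ charge states; KD by nonlinear regression.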

Data set [2] can be described thus: Degradation in liver homogenate on ice and at room temperature. The note with it: both on ice and at room temperature; Fig. 4a. It is filed as in vitro ADME, mouse.

By Kd is commonly meant the concentration at which binding is half-saturated. A lower Kd goes with tighter binding.

Sequence of human serum albumin (HSA) (P02768 25-609): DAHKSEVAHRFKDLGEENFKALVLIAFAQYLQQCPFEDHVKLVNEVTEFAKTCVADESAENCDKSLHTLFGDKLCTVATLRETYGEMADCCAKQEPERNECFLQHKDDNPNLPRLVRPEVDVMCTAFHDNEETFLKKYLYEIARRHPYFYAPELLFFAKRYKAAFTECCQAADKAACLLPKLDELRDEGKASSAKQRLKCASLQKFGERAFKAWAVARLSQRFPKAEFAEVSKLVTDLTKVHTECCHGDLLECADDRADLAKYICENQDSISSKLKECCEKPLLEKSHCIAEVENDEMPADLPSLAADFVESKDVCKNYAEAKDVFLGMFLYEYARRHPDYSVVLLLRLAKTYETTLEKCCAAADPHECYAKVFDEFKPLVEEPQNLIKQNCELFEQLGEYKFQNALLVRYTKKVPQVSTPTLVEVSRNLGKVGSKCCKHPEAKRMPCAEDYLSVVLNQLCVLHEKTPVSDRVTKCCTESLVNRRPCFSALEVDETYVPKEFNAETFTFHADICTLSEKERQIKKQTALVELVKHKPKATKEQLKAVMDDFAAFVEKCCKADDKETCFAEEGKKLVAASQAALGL

`O=c1ccn([C@@H]2O[C@H](COP(=O)(O)OP(=O)(O)OP(=O)(O)O)[C@@H](O)[C@H]2O)c(=O)[nH]1` [UTP, uridine triphosphate] registered a Kd in data set [1] of 6.79 ± 0.333 µM.
As to `Nc1ncnc2c1ncn2[C@@H]1O[C@H](COP(=O)(O)OP(=O)(O)OP(=O)(O)O)[C@@H](O)[C@H]1O` [ATP, Adenosine triphosphate], binding in data set [1] was characterised by a dissociation constant (Kd) of 0.471 ± 0.0238 µM.
As for `CCC(CC)COC(=O)[C@H](C)N[P@](=O)(OC[C@H]1O[C@@](C#N)(c2ccc3c(N)ncnn23)[C@H](O)[C@@H]1O)Oc1ccccc1` [RDV, Remdesivir], the “degradation in bio-sample without stabilizer” value in data set [2] is recorded as “almost completely degraded in 5 min”.
